# pIC50, pKi: −log10 of the molar value.
# How the values were obtained:
# [1] = Permeability across Caco-2 cells; type: ADME, cell-based; conditions: human, read-out: permeability
# [2] = Volume of distribution at steady state in dog at 0.5 mg/kg, iv; type: ADME, organism-based, Canis lupus familiaris; parameters: dose 0.5 mg/kg, route intravenous; conditions: in vivo, read-out: Vdss
# Method in brief: (§1)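 Dogs. Intravenous dose 0.5 mg/kg, used for clearance (L/kg/h), steady-state volume of distribution (L/kg) and iv half-life.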
# [3] = Metabolic stability in human liver microsomes after 10 mins; type: ADME, Microsome; conditions: read-out: Stability
# Method in brief: (§2)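 Human liver microsomes, 10-min incubation. Metabolic stability given as % compound remaining. Microsomal intrinsic clearance rate (nmol/min/mg) is based on the % remaining after 10 min.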
# [4] = Clearance in dog at 0.5 mg/kg, iv; type: ADME, organism-based, Canis lupus familiaris; parameters: dose 0.5 mg/kg, route intravenous; conditions: in vivo; method in brief: as §1
# [5] = Half life in dog at 0.2 mg/kg, po; type: ADME, organism-based, Canis lupus familiaris; parameters: dose 0.2 mg/kg, route oral; conditions: in vivo
# Liver microsomes = assay: Metabolic stability in human liver microsomes assessed as microsomal intrinsic clearance rate; type: ADME, Microsome; method in brief: as §2
# [6] = Bioavailability in dog at 0.2 mg/kg, po; type: ADME, organism-based, Canis lupus familiaris; conditions: in vivo; method in brief: as §1
# [7] = Half life in dog at 0.5 mg/kg, iv; type: ADME, organism-based, Canis lupus familiaris; parameters: dose 0.5 mg/kg, route intravenous; conditions: in vivo; method in brief: as §1
# Coagulation factor X = Coagulation factor X (Homo sapiens, UniProt P00742); assay: Inhibition of human factor 10a
# [8] = Cytotoxicity against HEK cells; type: cell-based; conditions: Homo sapiens, HEK293
# [9] = biological target: Vitamin K-dependent protein C (Homo sapiens, UniProt P04070); assay: Inhibition of human activated protein C
# [10] = Inhibition of human chymotrypsin
# [11] = biological target: Urokinase-type plasminogen activator (Homo sapiens, UniProt P00749); assay: Inhibition of human urokinase
# Trypsin = Trypsin (Homo sapiens, UniProt P07477+P07478+P35030); assay: Inhibition of human trypsin; type: protein assay
# [12] = biological target: Tissue-type plasminogen activator (Homo sapiens, UniProt P00750); assay: Inhibition of human tissue plasminogen activator
# Plasma kallikrein = Plasma kallikrein (Homo sapiens, UniProt P03952); assay: Inhibition of human plasma kallikrein; type: cell-free
# Plasminogen = Plasminogen (Homo sapiens, UniProt P00747); assay: Inhibition of human Plasmin
# Coagulation factor VII = biological target: T1, Coagulation factor VII (Homo sapiens, UniProt P08709); assay: Inhibition of human factor 7a
# T1 sequence (P08709 whole entry): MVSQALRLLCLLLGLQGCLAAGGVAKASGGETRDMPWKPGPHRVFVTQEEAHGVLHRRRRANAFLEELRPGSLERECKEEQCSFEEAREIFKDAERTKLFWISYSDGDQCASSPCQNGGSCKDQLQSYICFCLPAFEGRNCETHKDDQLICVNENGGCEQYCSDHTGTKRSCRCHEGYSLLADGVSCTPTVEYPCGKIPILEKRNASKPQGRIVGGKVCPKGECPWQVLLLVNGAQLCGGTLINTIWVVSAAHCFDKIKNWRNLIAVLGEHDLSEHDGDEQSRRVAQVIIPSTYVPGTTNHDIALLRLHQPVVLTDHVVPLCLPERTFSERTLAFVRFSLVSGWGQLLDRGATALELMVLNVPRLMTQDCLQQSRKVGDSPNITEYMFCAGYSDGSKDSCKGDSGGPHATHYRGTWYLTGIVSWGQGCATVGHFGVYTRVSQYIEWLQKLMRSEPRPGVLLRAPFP
# Prothrombin = Prothrombin (Homo sapiens, UniProt P00734); assay: Inhibition of human thrombin
# Coagulation factor XI = Coagulation factor XI (Homo sapiens, UniProt P03951); assay: Inhibition of human factor 11a
# Chain of Coagulation factor XI (P03951 19-387 limits assumed): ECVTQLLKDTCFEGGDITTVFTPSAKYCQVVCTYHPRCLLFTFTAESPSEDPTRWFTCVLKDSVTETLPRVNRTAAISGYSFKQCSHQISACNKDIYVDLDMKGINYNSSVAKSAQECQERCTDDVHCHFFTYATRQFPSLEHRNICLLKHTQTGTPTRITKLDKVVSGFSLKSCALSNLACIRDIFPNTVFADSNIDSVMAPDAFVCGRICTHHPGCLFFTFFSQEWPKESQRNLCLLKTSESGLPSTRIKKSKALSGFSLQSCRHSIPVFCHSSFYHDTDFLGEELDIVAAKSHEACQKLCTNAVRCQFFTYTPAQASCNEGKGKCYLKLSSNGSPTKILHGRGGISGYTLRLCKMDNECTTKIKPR
# Chain of Coagulation factor XI (P03951 388-625 limits assumed): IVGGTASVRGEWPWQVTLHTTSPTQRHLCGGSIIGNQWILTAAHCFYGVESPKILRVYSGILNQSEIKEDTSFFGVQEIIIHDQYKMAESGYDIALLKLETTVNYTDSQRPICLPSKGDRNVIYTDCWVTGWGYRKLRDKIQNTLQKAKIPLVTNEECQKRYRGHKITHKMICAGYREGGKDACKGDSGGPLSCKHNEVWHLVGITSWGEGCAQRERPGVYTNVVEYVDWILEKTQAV
# Chain of Coagulation factor X (P00742 41-179 limits assumed): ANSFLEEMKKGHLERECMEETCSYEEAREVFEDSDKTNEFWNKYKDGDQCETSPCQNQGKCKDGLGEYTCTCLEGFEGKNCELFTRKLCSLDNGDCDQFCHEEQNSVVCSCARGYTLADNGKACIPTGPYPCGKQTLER
# Chain of Coagulation factor X (P00742 235-488 limits assumed): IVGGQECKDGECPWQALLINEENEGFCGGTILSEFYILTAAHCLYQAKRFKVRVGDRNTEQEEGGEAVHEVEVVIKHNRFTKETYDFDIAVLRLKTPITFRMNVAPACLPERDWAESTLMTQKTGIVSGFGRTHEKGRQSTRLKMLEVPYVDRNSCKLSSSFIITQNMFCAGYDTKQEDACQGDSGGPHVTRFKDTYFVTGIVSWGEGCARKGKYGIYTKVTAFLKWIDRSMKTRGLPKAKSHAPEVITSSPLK
# Chain of Plasminogen (P00747 97-580 limits assumed): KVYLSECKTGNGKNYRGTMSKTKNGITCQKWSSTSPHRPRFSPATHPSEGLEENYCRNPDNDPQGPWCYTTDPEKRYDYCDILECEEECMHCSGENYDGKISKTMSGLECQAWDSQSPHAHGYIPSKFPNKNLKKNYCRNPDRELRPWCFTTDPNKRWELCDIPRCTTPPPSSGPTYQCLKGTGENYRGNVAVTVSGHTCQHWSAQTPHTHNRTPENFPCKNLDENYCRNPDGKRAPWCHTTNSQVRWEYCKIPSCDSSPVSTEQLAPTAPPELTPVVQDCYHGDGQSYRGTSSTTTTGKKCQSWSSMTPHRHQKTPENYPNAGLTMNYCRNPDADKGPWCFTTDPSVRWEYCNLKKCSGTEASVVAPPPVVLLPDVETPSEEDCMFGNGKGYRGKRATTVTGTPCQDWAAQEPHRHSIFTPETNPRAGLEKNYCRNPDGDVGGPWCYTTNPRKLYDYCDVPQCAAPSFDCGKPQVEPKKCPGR
# Chain of Plasminogen (P00747 581-810 limits assumed): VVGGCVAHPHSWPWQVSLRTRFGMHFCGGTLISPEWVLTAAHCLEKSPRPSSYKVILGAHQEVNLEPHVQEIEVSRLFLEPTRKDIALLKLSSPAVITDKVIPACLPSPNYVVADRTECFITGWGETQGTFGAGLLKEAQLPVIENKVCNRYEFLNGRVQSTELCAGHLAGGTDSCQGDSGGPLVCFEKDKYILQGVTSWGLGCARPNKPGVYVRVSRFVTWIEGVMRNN
# Chain of Tissue-type plasminogen activator (P00750 whole entry): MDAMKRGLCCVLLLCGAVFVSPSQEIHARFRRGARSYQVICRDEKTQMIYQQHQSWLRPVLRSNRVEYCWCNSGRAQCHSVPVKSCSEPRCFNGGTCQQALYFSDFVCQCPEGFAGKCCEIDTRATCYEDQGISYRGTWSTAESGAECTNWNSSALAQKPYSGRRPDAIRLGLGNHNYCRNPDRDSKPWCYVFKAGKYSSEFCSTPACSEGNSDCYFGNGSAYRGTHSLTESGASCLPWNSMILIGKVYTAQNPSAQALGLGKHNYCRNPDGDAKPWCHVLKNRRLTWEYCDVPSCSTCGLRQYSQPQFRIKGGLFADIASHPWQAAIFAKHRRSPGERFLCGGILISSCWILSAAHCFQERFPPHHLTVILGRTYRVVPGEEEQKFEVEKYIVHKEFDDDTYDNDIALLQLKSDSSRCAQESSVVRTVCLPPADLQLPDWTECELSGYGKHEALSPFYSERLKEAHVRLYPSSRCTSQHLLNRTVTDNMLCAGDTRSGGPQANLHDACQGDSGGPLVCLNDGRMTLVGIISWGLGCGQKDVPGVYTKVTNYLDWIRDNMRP
# Chain of Vitamin K-dependent protein C (P04070 43-197 limits assumed): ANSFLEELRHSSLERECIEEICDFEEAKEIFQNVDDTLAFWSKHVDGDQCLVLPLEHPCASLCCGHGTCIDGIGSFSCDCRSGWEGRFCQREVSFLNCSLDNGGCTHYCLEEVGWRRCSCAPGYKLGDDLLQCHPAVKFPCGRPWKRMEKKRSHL
# Chain of Vitamin K-dependent protein C (P04070 212-461 limits assumed): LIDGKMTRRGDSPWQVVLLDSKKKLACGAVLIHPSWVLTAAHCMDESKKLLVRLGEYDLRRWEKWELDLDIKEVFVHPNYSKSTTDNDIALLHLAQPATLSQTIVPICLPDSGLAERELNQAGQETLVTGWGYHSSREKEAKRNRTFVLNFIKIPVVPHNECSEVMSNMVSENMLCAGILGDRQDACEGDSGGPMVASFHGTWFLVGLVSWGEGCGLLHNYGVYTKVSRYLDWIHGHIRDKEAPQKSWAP
# Chain of Plasma kallikrein (P03952 20-390 limits assumed): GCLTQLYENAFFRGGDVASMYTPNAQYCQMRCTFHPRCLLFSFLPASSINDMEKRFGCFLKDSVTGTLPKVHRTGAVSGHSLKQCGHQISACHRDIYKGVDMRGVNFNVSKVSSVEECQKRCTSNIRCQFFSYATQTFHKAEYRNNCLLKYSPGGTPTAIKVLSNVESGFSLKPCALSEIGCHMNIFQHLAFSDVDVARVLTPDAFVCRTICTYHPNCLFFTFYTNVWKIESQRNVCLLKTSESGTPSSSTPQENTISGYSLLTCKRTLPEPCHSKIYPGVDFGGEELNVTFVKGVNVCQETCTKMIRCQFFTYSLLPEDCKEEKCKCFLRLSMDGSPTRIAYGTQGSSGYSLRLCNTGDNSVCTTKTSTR
# Chain of Plasma kallikrein (P03952 391-638 limits assumed): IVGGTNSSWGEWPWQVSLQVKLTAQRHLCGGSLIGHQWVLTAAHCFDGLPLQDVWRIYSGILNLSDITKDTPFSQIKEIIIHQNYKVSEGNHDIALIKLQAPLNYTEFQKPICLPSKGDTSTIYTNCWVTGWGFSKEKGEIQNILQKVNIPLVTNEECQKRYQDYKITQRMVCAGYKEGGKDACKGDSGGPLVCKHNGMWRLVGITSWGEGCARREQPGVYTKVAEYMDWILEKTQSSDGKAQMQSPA
smiles,measurement,setting,value
O=C(N[C@H]1CCC[C@H]1NC(=O)c1ccc(Cl)s1)c1ccc(-n2ccccc2=O)cc1,Papp,[1],9.2 ×10⁻⁶ cm/s
same,Vd,[2],0.8 L/kg
same,remaining at 10 min,[3],79%
same,clearance,[4],11.7 mL/min/kg
same,half-life,[5],42 min
same,clearance,Liver microsomes,0.063 nmol/min/mg
same,bioavailability,[6],60%
same,half-life,[7],42 min
O=C(N[C@H]1CN(C(=O)C2CC2)C[C@H]1NC(=O)c1ccc(Cl)s1)c1ccc(-n2ccccc2=O)cc1,pKi,Coagulation factor X,8.68
same,pIC50,[8],< 4.00
O=C(N[C@H]1CN(C(=O)c2ccccc2)C[C@H]1NC(=O)c1ccc(Cl)s1)c1ccc(-n2ccccc2=O)cc1,pKi,Coagulation factor X,8.66
same,pIC50,[8],< 4.00
COCC(=O)N1C[C@H](NC(=O)c2ccc(-n3ccccc3=O)cc2)[C@H](NC(=O)c2ccc(Cl)s2)C1,pKi,Coagulation factor X,9.44
same,pIC50,[8],< 4.00
COCCOC(=O)N1C[C@H](NC(=O)c2ccc(-n3ccccc3=O)cc2)[C@H](NC(=O)c2ccc(Cl)s2)C1,pKi,Coagulation factor X,9.03
same,pIC50,[8],< 4.00
CS(=O)(=O)N1C[C@H](NC(=O)c2ccc(-n3ccccc3=O)cc2)[C@H](NC(=O)c2ccc(Cl)s2)C1,pKi,Coagulation factor X,9.36
same,pIC50,[8],< 4.00
same,CL,Liver microsomes,0 nmol/mg/min
CC(C)S(=O)(=O)N1C[C@H](NC(=O)c2ccc(-n3ccccc3=O)cc2)[C@H](NC(=O)c2ccc(Cl)s2)C1,pKi,Coagulation factor X,8.77
same,pIC50,[8],< 4.00
CN(C)C(=O)N1C[C@H](NC(=O)c2ccc(-n3ccccc3=O)cc2)[C@H](NC(=O)c2ccc(Cl)s2)C1,pKi,Coagulation factor X,9.25
same,pIC50,[8],< 4.00
same,CL,Liver microsomes,0 nmol/mg/min
O=C(N[C@@H]1Cc2ccccc2[C@@H]1NC(=O)c1ccc2c(Cl)c[nH]c2c1)c1ccc(-n2ccccc2=O)cc1,pKi,Coagulation factor X,9.68
O=C(N[C@@H]1Cc2ccccc2[C@@H]1NC(=O)c1ccc(Cl)s1)c1ccc(-n2ccccc2=O)cc1,pKi,Coagulation factor X,6.64
O=C(N[C@H]1Cc2ccccc2[C@H]1NC(=O)c1ccc(Cl)s1)c1ccc(-n2ccccc2=O)cc1,pKi,Coagulation factor X,7.57
O=C(N[C@@H]1c2ccccc2C[C@@H]1NC(=O)c1ccc(Cl)s1)c1ccc(-n2ccccc2=O)cc1,pKi,Coagulation factor X,4.96
O=C(N[C@@H]1Cc2ccccc2[C@@H]1NC(=O)c1ccc(-n2ccccc2=O)cc1)c1ccc2c(Cl)c[nH]c2c1,pKi,Coagulation factor X,9.00
COC(=O)[C@H]1C[C@H](NC(=O)c2ccc(-n3ccccc3=O)cc2)[C@H](NC(=O)c2ccc(Cl)s2)C1,pKi,Coagulation factor X,9.28
O=C(N[C@H]1C[C@H](CO)C[C@H]1NC(=O)c1ccc(Cl)s1)c1ccc(-n2ccccc2=O)cc1,pKi,[9],< 4.68
same,pKi,Coagulation factor X,9.25
same,pKi,[10],< 4.70
same,pKi,[11],< 4.85
same,remaining at 10 min,[3],100%
same,Ki,Trypsin,> 5000 nM
same,pKi,[12],< 4.68
same,pKi,Plasma kallikrein,< 4.97
same,pKi,Plasminogen,< 4.66
same,pKi,Coagulation factor VII,< 4.96
CN(C)C(=O)[C@H]1C[C@H](NC(=O)c2ccc(-n3ccccc3=O)cc2)[C@H](NC(=O)c2ccc(Cl)s2)C1,pKi,Coagulation factor X,8.68
O=C(N[C@H]1COC[C@H]1NC(=O)c1ccc(Cl)s1)c1ccc(-n2ccccc2=O)cc1,pKi,Prothrombin,< 4.92
same,pKi,[9],< 4.68
same,pKi,Coagulation factor X,8.59
same,pKi,[10],< 4.70
same,Vd,[2],1 L/kg
same,pKi,[11],< 4.85
same,Ki,Trypsin,> 5000 nM
same,pKi,[12],< 4.68
same,pKi,Plasminogen,< 4.66
same,clearance,[4],26.7 mL/min/kg
same,half-life,[5],72 min
same,pKi,Coagulation factor VII,< 4.96
same,CL,Liver microsomes,0.031 nmol/mg/min
same,bioavailability,[6],97%
same,half-life,[7],72 min
same,pKi,Coagulation factor XI,< 4.96
O=C(N[C@H]1COC[C@H]1NC(=O)c1ccc2c(Cl)c[nH]c2c1)c1ccc(-n2ccccc2=O)cc1,pKi,Coagulation factor X,8.59
O=C(N[C@H]1CNC[C@H]1NC(=O)c1ccc(Cl)s1)c1ccc(-n2ccccc2=O)cc1,pKi,Coagulation factor X,8.02
same,pIC50,[8],< 4.00
same,CL,Liver microsomes,0 nmol/mg/min
O=C(N[C@H]1CNC[C@H]1NC(=O)c1ccc2c(Cl)c[nH]c2c1)c1ccc(-n2ccccc2=O)cc1,pKi,Coagulation factor X,7.74

# From ChEMBL document CHEMBL1149671, “Enantiopure five-membered cyclicdiamine derivatives as potent and selective inhibitors of factor Xa. Improving in vitro metabolic stability via core modifications” (Bioorg Med Chem Lett, 2007)
